Format in all cases: functional, cell-based
The nature of assay [1]: Growth inhibition of human Molt4/C8 cells. Particulars: MOLT-4. Summed up:
(§1)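 Cells grown with test compound for 72 h at 37 C in humidified CO2-controlled atmosphere; cells counted by Coulter counter at end of incubation; IC50 = concentration reducing number of living cells by 50%.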

A short description of assay [2]: Growth inhibition of human CEM/0 cells. The following applies: CCRF-CEM. Summed up: as §1
Assay [3] in a line: Growth inhibition of mouse L1210/0 cells. The procedure, abridged: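 Cells grown with test compound for 48 h at 37 C in humidified CO2-controlled atmosphere; cells counted by Coulter counter at end of incubation; IC50 = concentration reducing number of living cells by 50%.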

For orientation: IC50 means the midpoint of a concentration-inhibition curve.

Converted amounts (≈) assume the structure as drawn.

As for `Cc1cn(C2CCCC2)c(=O)[nH]c1=O`, the IC50 came to 98.8 µg/mL (≈ 509 µM) in assay [1], 138 µg/mL (≈ 710 µM) in assay [2] and 85.2 µg/mL (≈ 439 µM) in assay [3].
For the compound `O=c1[nH]c(=O)n(C2CCCC2)cc1F`, the IC50 in assay [1] came to 78.1 µg/mL (≈ 394 µM); in assay [2], 66 µg/mL (≈ 333 µM); in assay [3] it was 35.1 µg/mL (≈ 177 µM).
In the same order, the values of `O=c1[nH]c(=O)n(C2CCCC2)cc1Cl` are 81.3 µg/mL (≈ 379 µM), 82 µg/mL (≈ 382 µM) and 103 µg/mL (≈ 480 µM).
Take `O=c1[nH]c(=O)n(C2CCCC2)cc1Br`: the IC50 in assay [1] is 97.2 µg/mL (≈ 375 µM); in assay [2], 37.1 µg/mL (≈ 143 µM); in assay [3], 50.3 µg/mL (≈ 194 µM).
For `O=c1[nH]c(=O)n(C2CCCC2)cc1I`, the figures for the IC50 in assay [1], in assay [2] and in assay [3] were 53.2 µg/mL (≈ 174 µM), 60.9 µg/mL (≈ 199 µM) and 98.8 µg/mL (≈ 323 µM), respectively.
In the case of `O=c1ccn(C2CCCC2)c(=O)[nH]1`, the 50% inhibitory concentration (IC50) came to 108 µg/mL (≈ 599 µM) in assay [1], 80 µg/mL (≈ 444 µM) in assay [2] and 66.3 µg/mL (≈ 368 µM) in assay [3].

Source of the values: ChEMBL document CHEMBL1146358, “ANN-QSAR model for selection of anticancer leads from structurally heterogeneous series of compounds” (Eur J Med Chem, 2007).
